Measured values gathered from unrelated publications.
Protocols differ between the studies behind these lines.
Target: MAP kinase-activated protein kinase 5 (MAPKAPK5, Homo sapiens, UniProt Q8IW41)

| SMILES | observed | action | technique | tested at | endpoint | result |
| --- | --- | --- | --- | --- | --- | --- |
| Nc1nc(NC2CCCCC2)sc1C(=O)c1ccccc1 | enzyme activity | inhibitor |  | 10 µM | remaining activity | 96% |
| CC(C)c1ccc(NC(=O)c2cccs2)c(-c2nc3ccccc3[nH]c2=O)c1 | enzyme activity | inhibitor |  | 1 µM | activity vs control | 106% |
| O=C(Nc1cnn(-c2csc(C(=O)NC3COC3)c2)c1)Nc1ccccc1Cl | enzyme activity | inhibitor |  | 5 µM | remaining activity | 92.8% |
| CC/C(=N\NC(=O)NCc1cccc(O)c1)c1ccc(O)c(C)c1O | enzyme activity | inhibitor |  | 0.1 µM | inhibition | -8% |
| COc1cc(Nc2cnc(C#N)c(O[C@H](C)CN(C)C)n2)ncc1-c1cnn(C)c1 | enzyme activity | inhibitor | radiometric | 1 µM | remaining activity | 78% |
| CC(C)(O)[C@H]1CC[C@H](Nc2ccc3ncc(-c4cccc(C(F)(F)F)c4)n3n2)CC1 | enzyme activity | inhibitor |  | 1 µM | remaining activity | 105% |
| COc1ccc2cc(OCC3(C(=O)O)CN(C(=O)c4ccc(F)cc4)C3)ccc2c1 | cell-free assay |  | competition with immobilised ligand | 1 µM | remaining binding | 76% |
| CCN(CC)CCNC(=O)c1c(C)[nH]c(/C=C2\C(=O)Nc3ccc(F)cc32)c1C | cell-free assay |  |  | 0.5 µM | remaining signal | 82.7% |
| Nc1cnc(N2CCc3cc(S(=O)(=O)Nc4c(F)cc(Cl)cc4F)cc(N4CCCC4=O)c32)nc1 | cell-free assay |  | competition with immobilised ligand | 1 µM | remaining binding | 92% |
| Cc1ccc(Nc2nccc(N(C)c3ccc4c(C)n(C)nc4c3)n2)cc1S(N)(=O)=O | enzyme activity | inhibitor |  | 0.3 µM | inhibition | -3% |
| C[C@H](NC(=O)c1cnc2n1[C@](C)(Cc1ccc(C#N)cc1)C(=O)N2c1cc(Cl)c(F)c(Cl)c1)C(=O)NC1(c2ccccn2)CC1 | cell-free assay |  | competition with immobilised ligand | 1 µM | remaining binding | 96% |
| CNC(=O)c1cc(Oc2ccc(NC(=O)Nc3ccc(Cl)c(C(F)(F)F)c3)cc2)ccn1 | enzyme activity | inhibitor |  | 10 µM | inhibition | 66% |
| COc1cc(/C=C/C(=O)CC(=O)/C=C/c2ccc(O)c(OC)c2)ccc1O | enzyme activity | inhibitor |  | 1 µM | activity vs control | 101% |
| CC(C)(C)c1nc2c(s1)c1nc(N)ncc1c1ccc(NS(=O)(=O)c3c(F)cccc3F)c(F)c12 | enzyme activity | inhibitor | radiometric | 1 µM | remaining activity | 83% |
| FC(F)(F)Oc1cccc(-c2cnc3ccc(-c4ccncc4)nn23)c1 | enzyme activity | inhibitor | radiometric | 5 µM | activity vs control | 85% |
| COCCOc1nc(-c2ccc(Cl)nc2)nc2c1CN(C(=O)c1ncn3ccccc13)CC2 | cell-free assay |  | competition with immobilised ligand | 0.1 µM | remaining binding | 100% |
| C[C@@H]1CCN(C(=O)CC#N)C[C@@H]1N(C)c1ncnc2[nH]ccc12 | cell-free assay | inhibitor |  | 0.5 µM | remaining signal | 97.3% |

| SMILES | observed | action | technique | tested at | endpoint | result |
| --- | --- | --- | --- | --- | --- | --- |
| CNCc1ccc(-c2cc(-c3nc(-c4ccc(S(=O)(=O)C(C)C)cc4)cnc3N)on2)cc1 | enzyme activity | inhibitor |  | 2 µM | inhibition | 0% |
| Cc1cnc(NC2CCOCC2)nc1-n1cnc(C(=O)NC(CN)c2cc(F)cc(Cl)c2)c1 (stereo not shown) | enzyme activity | inhibitor | radiometric | 1 µM | remaining activity | 114% |
| Cc1sc(C(=O)NC2COC2)cc1-n1cc(NC(=O)Nc2c(F)cccc2Cl)cn1 | enzyme activity | inhibitor |  | 10 µM | remaining activity | 96.5% |
| CO[C@@H](C)c1c(Nc2ccc([C@H](N(C)C(=O)C3CCS(=O)(=O)CC3)C(F)(F)F)cc2)cnc2cc(Cl)nn12 | cell-free assay |  | competition with immobilised ligand | 1 µM | remaining binding | 100% |
| COc1cc2ncnc(Nc3ccc(Oc4ccccc4)c(C)c3C)c2cc1OC | enzyme activity | inhibitor |  | 1 µM | inhibition | -1% |
| Cc1cc(-n2nc(Cc3cc(F)cc(C(F)(F)F)c3)nc2C)ccc1C(N)=O | cell-free assay |  | competition with immobilised ligand | 1 µM | remaining binding | 100% |
| Nc1ncnc2occ(-c3ccc(NC(=O)Nc4cc(C(F)(F)F)ccc4F)cc3)c12 | cell-free assay | inhibitor |  | 20 µM | remaining signal | 58% |
| Oc1cccc(-c2nc(N3CCOCC3)c3oc4ncccc4c3n2)c1 | enzyme activity | inhibitor |  | 10 µM | remaining activity | 77% |
| CN(c1ncccc1CNc1nc(Nc2ccc3c(c2)CC(=O)N3)ncc1C(F)(F)F)S(C)(=O)=O | enzyme activity | inhibitor |  | 1 µM | inhibition | 0% |
| CN(C)c1ncnc(-c2ccc3nc(Nc4cc(CN5CCN(C(=O)CC(F)(F)F)CC5)ccn4)[nH]c3c2)c1Cl | cell-free assay |  | competition with immobilised ligand | 1 µM | remaining binding | 96% |
| CCN(CC)c1ccc(C2=NNC(=O)CC2C)cc1[N+](=O)[O-] (stereo not shown) | enzyme activity | inhibitor |  | 10 µM | remaining activity | 104% |
| COc1cc(Cl)c(C(=O)N[C@@H](CN[C@H]2CC[C@@H](N)CC2)Cc2ccc(C#N)cc2)cc1-c1ccc(CN[C@H](C)c2ccc(C)cc2)o1 | enzyme activity | inhibitor |  | 1 µM | remaining activity | 89% |
| CCCOc1ccc(OC)c(F)c1C(=O)c1ccc(C(=O)N[C@@H]2CNC[C@H]2NC(=O)c2ccc3[nH]ncc3c2)cc1 | enzyme activity | inhibitor |  | 10 µM | remaining activity | 91% |
| CNc1cccc2cc(C(=O)Nc3ccc(C(=O)O)cc3)c(=O)[nH]c12 | enzyme activity | inhibitor |  | 10 µM | inhibition | 20% |
| Cc1nc(Cc2cccc(C(F)(F)F)c2)sc1-c1ccc(C(N)=O)nc1 | cell-free assay |  | competition with immobilised ligand | 1 µM | remaining binding | 100% |
| O=C1NC(=O)c2cc(Nc3ccc(F)cc3)c(Nc3ccc(F)cc3)cc21 | cell-free assay |  |  | 0.5 µM | remaining signal | 93.4% |
| Cn1cnc(Br)c1C1=CN(c2ncnc3[nH]cnc23)CCS1 | enzyme activity | inhibitor | radiometric | 2 µM | inhibition | 15.2% |
